Measurements as given in PMC3984478 (Cancer cell, 2012).

Key:
HBL-1 cells [1] = test: Growth inhibition, ATP-based luminescent assay; type: cell-based, human; conditions: HBL-1
Outline: (§1)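 Cells received a single dose of test compound over a concentration range and proliferation was read at 48 hr by luminescent ATP quantification. Luminescence was converted to cell number using per-line standard curves built from trypan blue counts. Viability was normalised to controls and expressed as 1 − fractional viability, and GI25/GI50 were fitted. Experiments were run three times in triplicate.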

[2] = target: MALT1 active site mutant C464A (Homo sapiens, UniProt Q9UDY8, C464A); test: LC-MS covalent modification, mutant; type: binding
U2932 cells = test: Growth inhibition, ATP-based luminescent assay; type: cell-based, human; conditions: U2932, single dose, 48 hr
Outline: as §1

[3] = tested on: NF-κB reporter in 293T cells expressing MALT1 WT; test: NF-κB reporter assay, PMA/ionomycin, BCL10 + MALT1 WT; type: cell-based; conditions: 2 µM pretreatment 30 min, PMA/ionomycin 2 hr
[4] = target: MALT1 paracaspase domain (329–728) (Homo sapiens, UniProt Q9UDY8); test: LC-MS covalent modification; type: binding
[5] = target: paracaspase domain of MALT1 (residues 329–728) (Homo sapiens, UniProt Q9UDY8); test: HSQC NMR binding
caspase-3/7 activity = test: Cell-based caspase-3/7 activity and apoptosis inhibition; conditions: at concentrations that suppress MALT1
[6] = tested on: nuclear c-REL and p65 in HBL-1 and TMD8 cells; test: Western blots for c-REL and p65 in nuclear extracts; type: cell-based, human; conditions: 24 hr, 200 nM for HBL-1 and 500 nM for TMD8
Outline: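 Nuclear extracts were prepared from HBL-1 cells (200 nM test compound) and TMD8 cells (500 nM) after 24 hr treatment and immunoblotted for c-REL and p65.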

OCI-Ly1 = test: CFSE dilution proliferation assay; type: cell-based, human; conditions: increasing concentrations, 48, 72, and 96 hr
Outline: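 Cells were exposed to increasing concentrations of test compound, and CFSE dilution was read by flow cytometry at 48, 72 and 96 hr. 2 × 10^4 cells were acquired per sample, and DAPI staining was used to gate viable cells for analysis.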

OCI-Ly1 xenografts = test: OCI-Ly1 xenograft in NOD-SCID mice; type: in vivo; conditions: IP 25 mg/kg/day, 14 injections
Outline: (§2)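 Eight-week-old male NOD-SCID (NOD.CB17-Prkdcscid/J) mice received 10^7 low-passage cells subcutaneously in 50% Matrigel in the right flank. At an average tumour size of 120 mm3, mice were randomised to test compound 25 mg/kg/day IP or vehicle (5% DMSO) for 14 consecutive days and sacrificed 24 hr after the 14th injection. Caliper volume, (smallest diameter² × largest)/2, was taken three times weekly. Ki-67 IHC was counted per high-power field.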

[7] = tested on: GCB-DLBCL cell lines (OCI-Ly7 and OCI-Ly1); test: Growth inhibition, ATP-based luminescent assay; type: cell-based, human; conditions: two GCB-DLBCL cell lines, single dose, 48 hr
Outline: as §1

HBL-1 cells [8] = test: Recovery of cells after a single dose; type: cell-based, human; conditions: 0.2 µM dose level
HBL-1 xenografts = test: HBL-1 xenograft in NOD-SCID mice; type: in vivo; conditions: IP 25 mg/kg/day, 14 injections
Outline: as §2

[9] = tested on: MALT1-mediated cleavage of CYLD in HBL-1 cells; test: MALT1 cleavage of CYLD, western blotting and densitometry; type: cell-based, human
[10] = tested on: ABC-DLBCL cell lines HBL-1 and TMD8, GCB-DLBCL cell line OCI-Ly1; design: species or system human; conditions: 48 hr, cell-based assays
Outline: as §1

[11] = tested on: NF-κB reporter in 293T cells expressing MALT1 C464A; test: NF-κB reporter assay, PMA/ionomycin, BCL10 + MALT1 C464A; type: cell-based; conditions: 2 µM pretreatment 30 min, PMA/ionomycin 2 hr
[12] = tested on: Z-VRPR-FMK signature genes in HBL-1 and TMD8 cell lines; test: Gene expression profiling, GSEA; type: cell-based, human; conditions: GI50 concentrations (HBL-1 200 nM; TMD8 500 nM), 8 hr
[13] = tested on: nuclear c-REL in HBL-1 cells; test: c-REL flow cytometry of whole cells or isolated nuclei; type: cell-based, human; conditions: 200 nM MI-2 or 50 µM Z-VRPR-FMK, 24 hr
Outline: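 HBL-1 cells were exposed for 24 hr to 200 nM test compound, to 50 µM Z-VRPR-FMK as positive control, or to vehicle. c-REL was then measured by flow cytometry in whole cells and in isolated nuclei.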

HBL-1 and TMD8 cells = test: Trypan blue cell number and Annexin V+ DAPI− apoptosis time course, 14 days; type: cell-based, human; conditions: treated daily at GI25 and GI50, 14 days
Outline: (§3)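 Cell lines were dosed with test compound every 24 hr. Every 48 hr for 14 days, cells were counted by trypan blue exclusion and apoptosis was measured as Annexin V+ DAPI− by flow cytometry. Cell number is expressed as % of vehicle at each time point.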

OCI-Ly1 cells = test: as above; type: cell-based, human; conditions: treated daily at the doses used for TMD8, 14 days
Outline: as §3

OCI-Ly10 cells = test: Growth inhibition, ATP-based luminescent assay; type: cell-based, human; conditions: OCI-Ly10, single dose, 48 hr
Outline: as §1

OCI-Ly3 cells = test: Growth inhibition, ATP-based luminescent assay; type: cell-based, human; conditions: OCI-Ly3, single dose, 48 hr
Outline: as §1

[14] = tested on: ABC-DLBCL cell lines HBL-1 and TMD8; test: Caspase-3/7 cleavage assay; type: cell-based, human
Outline: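 Caspase-3/7 cleavage assay run within 48 hr of exposure to increasing concentrations of test compound.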

caspase-9 = caspase-9 (Homo sapiens, UniProt P55211); test: Caspase selectivity; type: biochemical
HBL-1 cells [15] = test: Intracellular concentration by LC-MS; type: in vitro ADME, human
Outline: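 HBL-1 cells were exposed to 0.02, 0.2 or 2 µM test compound for 2 hr, washed three times, and intracellular compound was quantified by LC-MS. For free-drug kinetics, cells at 0.2 µM were sampled at 30 min and at 2, 6, 12, 24 and 48 hr.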

TMD8 xenografts = test: TMD8 xenograft in NOD-SCID mice; type: in vivo; conditions: IP 25 mg/kg/day, 14 injections
Outline: as §2

Sequence of caspase-9 (P55211 whole entry, species assumed): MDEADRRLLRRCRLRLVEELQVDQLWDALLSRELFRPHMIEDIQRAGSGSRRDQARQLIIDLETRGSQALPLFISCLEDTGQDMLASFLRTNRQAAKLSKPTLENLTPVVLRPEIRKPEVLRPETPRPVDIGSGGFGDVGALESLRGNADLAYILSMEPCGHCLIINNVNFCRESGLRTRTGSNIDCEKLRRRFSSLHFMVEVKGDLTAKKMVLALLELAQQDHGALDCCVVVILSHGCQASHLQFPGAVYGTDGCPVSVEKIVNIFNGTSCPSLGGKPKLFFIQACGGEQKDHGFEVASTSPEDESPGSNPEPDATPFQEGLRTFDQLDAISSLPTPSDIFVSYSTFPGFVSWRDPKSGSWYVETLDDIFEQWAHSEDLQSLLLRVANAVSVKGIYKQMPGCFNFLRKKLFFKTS
Sequence of paracaspase domain of MALT1 (residues 329–728) (Q9UDY8 329-728): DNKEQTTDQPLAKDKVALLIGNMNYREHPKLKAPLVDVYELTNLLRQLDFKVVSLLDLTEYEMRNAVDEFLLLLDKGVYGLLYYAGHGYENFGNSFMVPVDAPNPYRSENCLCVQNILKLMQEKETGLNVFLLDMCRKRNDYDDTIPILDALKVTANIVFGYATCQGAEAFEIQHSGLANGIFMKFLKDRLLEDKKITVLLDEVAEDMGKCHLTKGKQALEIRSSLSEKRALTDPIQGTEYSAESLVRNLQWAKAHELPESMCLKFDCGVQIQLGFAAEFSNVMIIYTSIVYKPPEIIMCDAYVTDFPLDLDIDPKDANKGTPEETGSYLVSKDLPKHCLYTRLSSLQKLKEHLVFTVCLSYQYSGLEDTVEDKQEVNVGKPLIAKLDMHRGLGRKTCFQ
Sequence of MALT1 paracaspase domain (329–728) (Q9UDY8 329-728): as above
Sequence of MALT1 active site mutant C464A (Q9UDY8 329-728 C464A): as the sequence (Q9UDY8 329-728) above, with C136A counted along it

## COCCOc1nc(-c2ccc(Cl)c(Cl)c2)n(-c2ccc(NC(=O)CCl)cc2)n1 [MI-2]
HBL-1 cells [1]
  GI50: 200 nM
[2]
  covalent binding by LC-MS: markedly reduced covalent binding
U2932 cells
  growth inhibition: resistant
[3]
  NF-κB induction by PMA/ionomycin: significantly inhibited NF-κB induction
[4]
  covalent binding by LC-MS: can bind covalently to MALT1
[5]
  binding by HSQC NMR: robust interaction
caspase-3/7 activity
  inhibition of caspase-3/7 activity or apoptosis in cell-based assays: did not inhibit
[6]
  nuclear c-REL (western blot): clear reduction of nuclear c-REL
  nuclear p65 levels (western blot): did not affect p65 levels
OCI-Ly1
  proliferation (CFSE dilution): did not affect OCI-Ly1
OCI-Ly1 xenografts
  apoptotic cells (TUNEL) relative to vehicle: not in OCI-Ly1 xenografts
  proliferation (Ki-67 staining) compared to vehicle: no difference
  tumor growth versus vehicle: no effect on the growth
[7]
  growth inhibition: resistant
HBL-1 cells [8]
  recovery of cells: only started to become evident after 48 hr
HBL-1 xenografts
  apoptotic cells (TUNEL) relative to vehicle: significant increase in apoptotic cells
  c-REL nuclear protein in tumor sections: reduced c-REL nuclear protein
  proliferation (Ki-67 staining) compared to vehicle: significant decrease in proliferation
  tumor growth versus vehicle: profoundly suppressed the growth
[9]; HBL-1, 5 µM for 8 hr, Z-VRPR-FMK 50 µM positive control
  inhibition of MALT1 cleavage of CYLD: most potent compound
[9]; HBL-1, increasing concentrations, 24 hr
  MALT1-mediated cleavage of CYLD: dose-dependent decrease in MALT1-mediated cleavage
[10]
  25% growth-inhibitory concentration (GI25): high-nanomolar range
[11]
  NF-κB induction by PMA/ionomycin: did not significantly affect
[12]
  enrichment of Z-VRPR-FMK signature (GSEA): significantly enriched among genes downregulated after MI-2 treatment
[13]
  nuclear c-REL (flow cytometry): reduced nuclear c-REL to a similar extent
HBL-1 and TMD8 cells
  cell number and apoptosis: profoundly suppressed
OCI-Ly1 cells
  cell number and apoptosis: no effect on OCI-Ly1 cells
OCI-Ly10 cells
  GI50: 400 nM
OCI-Ly3 cells
  GI50: 400 nM
[14]
  apoptosis (caspase-3/7 cleavage): dose-dependent apoptosis within 48 hr
caspase-9
  activity against caspase-9: little activity
HBL-1 cells [15]; HBL-1, 0.2 µM, 2 hr
  intracellular concentration: 5 µM
HBL-1 cells [15]; HBL-1, 0.2 µM, by 12 hr
  free intracellular drug: virtually no detectable free MI-2
HBL-1 cells [15]; HBL-1 exposed to 0.02, 0.2, or 2 µM for 2 hr, washed three times
  increase in intracellular concentration: 18- to 30 fold
TMD8 xenografts
  apoptotic cells (TUNEL) relative to vehicle: significant increase in apoptotic cells
  proliferation (Ki-67 staining) compared to vehicle: significant decrease in proliferation
  tumor growth versus vehicle: profoundly suppressed the growth
